Entries after “also recorded” stand apart in the source; their conditions may differ.
Assays:
[1] = system: L. mexicana amastigotes within macrophage host (RAW 267.4); assay: Infected cell assay: screening against infected macrophages; assay type: cell-based, Leishmania mexicana; settings: 24 h
RAW 267.4 macrophages = assay: Cytotoxicity screening against RAW267.4 macrophages; assay type: cell-based, Mus musculus
Method in brief: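 Only compounds retained after the axenic amastigote dose-response screen were tested. Host RAW 267.4 macrophages were used. […] Selectivity index is macrophage ED50 divided by axenic amastigote ED50.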

[2] = system: L. mexicana axenic amastigotes; assay: Primary screen against axenic amastigotes, single concentration; assay type: cell-based, Leishmania mexicana; settings: 50 μM, in duplicate, inhibition of amastigote proliferation
Method in brief: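 Run in a 96-well format against mammalian-stage L. mexicana axenic amastigotes. Each test compound was tested at a single 50 μM in duplicate, with inhibition of amastigote proliferation as the read-out. Amphotericin B served as positive control, and plate robustness was judged by Z′ factor.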

[3] = system: axenic L. mexicana amastigotes; assay: Secondary dose response screen against axenic amastigotes; assay type: cell-based, Leishmania mexicana; settings: 50 µM to 0.21 µM, 24 h + 24 h alamarBlue, 33 °C

Structure (SMILES) | % inhibition Primary screen [2] | other results
CC1(C)CC[C@]2(C(=O)O)CC[C@]3(C)C(=CC[C@@H]4[C@@]5(C)CC[C@H](OC(=O)CCC(=O)O)[C@@](C)(COC(=O)CCC(=O)O)[C@@H]5CC[C@]43C)[C@@H]2C1 [IVL-1, hederagenin disuccinate] | – | InMAC ED50 - effective dose to kill 50% of amastigotes within macrophage host (RAW 267.4) [1]: not active; SI - selectivity index, RAW ED50/AMA ED50 (RAW 267.4 macrophages; RAW 267.4 macrophages versus axenic L. mexicana amastigotes): > 43.5; RAW ED50 - effective dose to kill 50% of host macrophage (RAW 267.4) (RAW 267.4 macrophages; toxicity study, 100 µM to 0.41 µM, 24 h): >100 µM
CC1(C)CC[C@]2(C(=O)O)CC[C@]3(C)C(=CC[C@@H]4[C@@]5(C)CC[C@H](O)[C@@](C)(CO)[C@@H]5CC[C@]43C)[C@@H]2C1 [IVL-7, hederagenin] | < 95% | –
CC1(C)CC[C@]2(C(=O)O)CC[C@]3(C)C(=CC[C@@H]4[C@@]5(C)CC[C@H](O)C(C)(C)[C@@H]5CC[C@]43C)[C@@H]2C1 [IVL-8, Oleanolic acid] | fell below the threshold; also recorded: deselected | –
CC1(C)CC[C@]2(C(=O)O)CC[C@]3(C)C(=CCC4[C@@]5(C)CC[C@H](O[C@@H]6O[C@H](CO)[C@@H](O)[C@H](O)[C@H]6O[C@@H]6O[C@H](CO)[C@@H](O)[C@H](O)[C@H]6O)[C@@](C)(CO)C5CC[C@]43C)[C@@H]2C1 (some centres unmarked) [IVL-14, hederoside F] | fell below the threshold; also recorded: did not reach this cut-off | –
C[C@@H]1O[C@@H](O[C@H]2[C@H](O)[C@@H](O)[C@H](OC[C@H]3O[C@@H](OC(=O)[C@]45CCC(C)(C)C[C@H]4C4=CC[C@@H]6[C@@]7(C)CC[C@H](O[C@@H]8OC[C@H](O)[C@H](O)[C@H]8O)[C@@](C)(CO)[C@@H]7CC[C@@]6(C)[C@]4(C)CC5)[C@H](O)[C@@H](O)[C@@H]3O)O[C@@H]2CO)[C@H](O)[C@H](O)[C@H]1O [IVL-15, hederacoside D] | inactive | –
CC1(C)CC[C@]2(CO)CC[C@]3(C)C(=CC[C@@H]4[C@@]5(C)CC[C@@H]6O[C@H]([C@H](O)[C@@H](O)[C@@H](O)CO)OC[C@@]6(C)[C@@H]5CC[C@]43C)[C@@H]2C1 [IVL-80, Anemoclemoside A2] | – | AMA ED50 - effective dose to kill 50% of axenic L. mexicana amastigotes [3]: >50 µM
